Measured values taken from ChEMBL document CHEMBL4823247, “Natural Isoflavones and Semisynthetic Derivatives as Pancreatic Lipase Inhibitors” (J Nat Prod, 2021).
pIC50, pKi: −log10 of the molar value. Active and inactive are the calls of the source. The rule behind the calls is not given here.

Assays:
[1] = Inhibition of pig pancreatic lipase type 2 using p-nitrophenyl butyrate as substrate preincubated with enzyme for 10 mins followed by susbtrate addition and measured after 30 mins by spectrophotometric analysis; design: species or system Sus scrofa
In short: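 PL (300 U/mL stock, in 50 mM phosphate buffer pH 7.2) was preincubated with compound aliquots (MeOH or MeOH:DMSO 95:5 stocks) for 10 min at 37 °C. p-Nitrophenyl butyrate (3.2 mM stock) was then added and incubated 30 min at 37 °C with shaking, read at 405 nm. Five concentrations per compound, in triplicate. % inhibition was taken from absorbance vs no-compound control, and IC50 by regression.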

Sus scrofa [2] = organism: Sus scrofa; experiment: Binding affinity to pig pancreatic lipase type 2 assessed as Stern-Volmer quenching constant at 32 degC measured after 1 min by Stern-Volmer plot analysis
In short: (§1)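 Intrinsic Trp fluorescence titration of PL, 1.1 μM in 0.1 M phosphate buffer with 0.1 M NaCl, pH 7.4, by successive 1 or 2 μL additions of compound. Run at 27, 32 and 37 °C, each in triplicate. Excitation 285 nm, slits 10 nm. Spectrum recorded 1 min after each addition. Intensity at the emission maximum was used for Stern–Volmer plots.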

Sus scrofa [3] = organism: Sus scrofa; experiment: Binding affinity to pig pancreatic lipase type 2 assessed as decrease in fluorescence intensity at 27 degC measured after 1 min by fluorescence spectral analysis; in short: as §1
Sus scrofa [4] = organism: Sus scrofa; experiment: Binding affinity to pig pancreatic lipase type 2 assessed as decrease in fluorescence intensity at 37 degC measured after 1 min by fluorescence spectral analysis; in short: as §1
Sus scrofa [5] = organism: Sus scrofa; experiment: Binding affinity to pig pancreatic lipase type 2 assessed as quenching rate constant at 37 degC measured after 1 min by Stern-Volmer plot analysis; in short: as §1
Sus scrofa [6] = organism: Sus scrofa; experiment: Binding affinity to pig pancreatic lipase type 2 assessed as bathochromic shift of maximum fluorescence intensity at 37 degC measured after 1 min by fluorescence spectral analysis; in short: as §1
Sus scrofa [7] = organism: Sus scrofa; experiment: Binding affinity to pig pancreatic lipase type 2 assessed as Stern-Volmer quenching constant at 37 degC measured after 1 min by Stern-Volmer plot analysis; in short: as §1
Sus scrofa [8] = organism: Sus scrofa; experiment: Binding affinity to pig pancreatic lipase type 2 assessed as quenching rate constant at 27 degC measured after 1 min by Stern-Volmer plot analysis; in short: as §1
Sus scrofa [9] = organism: Sus scrofa; experiment: Binding affinity to pig pancreatic lipase type 2 assessed as Stern-Volmer quenching constant at 27 degC measured after 1 min by Stern-Volmer plot analysis; in short: as §1
[10] = Non-competitive inhibition of pig pancreatic lipase type 2 using varying concentrations of p-nitrophenyl butyrate as substrate measured every 1 min for 30 mins by Lineweaver-Burk plot analysis; design: species or system Sus scrofa
In short: (§2)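 A405 was read every 1 min for 30 min. Mode of inhibition was from Lineweaver–Burk plots of 1/v0 vs 1/[S]. Ki and K'i were obtained from replots of slope and y-intercept versus inhibitor concentration.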

Sus scrofa [11] = organism: Sus scrofa; experiment: Binding affinity to pig pancreatic lipase type 2 assessed as bathochromic shift of maximum fluorescence intensity at 32 degC measured after 1 min by fluorescence spectral analysis; in short: as §1
Sus scrofa [12] = organism: Sus scrofa; experiment: Binding affinity to pig pancreatic lipase type 2 assessed as decrease in fluorescence intensity at 32 degC measured after 1 min by fluorescence spectral analysis; in short: as §1
Sus scrofa [13] = organism: Sus scrofa; experiment: Binding affinity to pig pancreatic lipase type 2 assessed as binding constant at 32 degC measured after 1 min by Stern-Volmer plot analysis; in short: as §1
[14] = Competitive inhibition of pig pancreatic lipase type 2 using varying concentrations of p-nitrophenyl butyrate as substrate measured every 1 min for 30 mins by Lineweaver-Burk plot analysis; design: species or system Sus scrofa; in short: as §2
Sus scrofa [15] = organism: Sus scrofa; experiment: Binding affinity to pig pancreatic lipase type 2 assessed as bathochromic shift of maximum fluorescence intensity at 27 degC measured after 1 min by fluorescence spectral analysis; in short: as §1
Sus scrofa [16] = organism: Sus scrofa; experiment: Binding affinity to pig pancreatic lipase type 2 assessed as binding constant at 37 degC measured after 1 min by Stern-Volmer plot analysis; in short: as §1
Sus scrofa [17] = organism: Sus scrofa; experiment: Binding affinity to pig pancreatic lipase type 2 assessed as quenching rate constant at 32 degC measured after 1 min by Stern-Volmer plot analysis; in short: as §1
Sus scrofa [18] = organism: Sus scrofa; experiment: Binding affinity to pig pancreatic lipase type 2 assessed as binding constant at 27 degC measured after 1 min by Stern-Volmer plot analysis; in short: as §1

pIC50 [1] | KSV (Sus scrofa [2]) | Activity (Sus scrofa [3]) | Activity (Sus scrofa [4]) | Kq (Sus scrofa [5]) | Activity (Sus scrofa [6]) | KSV (Sus scrofa [7]) | Kq (Sus scrofa [8]) | KSV (Sus scrofa [9]) | pKi [10] | Activity (Sus scrofa [11]) | Activity (Sus scrofa [12]) | Ka (Sus scrofa [13]) | pKi [14] | Activity (Sus scrofa [15]) | Ka (Sus scrofa [16]) | Kq (Sus scrofa [17]) | Ka (Sus scrofa [18]) | Structure (SMILES)
4.03 | – | – | – | – | – | – | – | – | – | – | – | – | – | – | – | – | – | COc1ccc(-c2coc3c(O)c(O)ccc3c2=O)cc1
4.15 | – | – | – | – | – | – | – | – | – | – | – | – | – | – | – | – | – | O=c1c(-c2ccc(O)c(O)c2)coc2cc(O)ccc12
3.44 | – | – | – | – | – | – | – | – | – | – | – | – | – | – | – | – | – | COc1ccc2c(=O)c(-c3ccc(OC)c(OC)c3)coc2c1
4.20 | 0.96 10^4L/mol | Active | Active | 0.7 10^13L/mol.s | Active | 1.11 10^4L/mol | 0.36 10^13L/mol.s | 0.58 10^4L/mol | 2.92 | Active | Active | 1.99 10^4L/mol | 4.05 | Active | 3.21 10^4L/mol | 0.6 10^13L/mol.s | 0.32 10^4L/mol | O=c1c(-c2cc(Br)c(O)c(Br)c2)coc2c(Br)c(O)ccc12
4.00 | – | – | – | – | – | – | – | – | – | – | – | – | – | – | – | – | – | COc1ccc(-c2coc3c(Br)c(O)ccc3c2=O)cc1Br
4.04 | – | – | – | – | – | – | – | – | – | – | – | – | – | – | – | – | – | Cc1cc(O)cc2occ(-c3ccc(O)c(O)c3)c(=O)c12
3.91 | – | – | – | – | – | – | – | – | – | – | – | – | – | – | – | – | – | CC(=O)Oc1ccc2c(=O)c(-c3ccc(OC(C)=O)c(OC(C)=O)c3)coc2c1
4.06 | 3.34 10^4L/mol | Active | Active | 1.43 10^13L/mol.s | Active | 2.29 10^4L/mol | 2.95 10^13L/mol.s | 4.69 10^4L/mol | 2.72 | Active | Active | 8.47 10^4L/mol | 3.49 | Active | 1.47 10^4L/mol | 2.1 10^13L/mol.s | 12.4 10^4L/mol | COc1ccc(-c2coc3c(Br)c(O)ccc3c2=O)cc1
4.08 | 4.94 10^4L/mol | Active | Active | 2.57 10^13L/mol.s | Active | 4.08 10^4L/mol | 5.62 10^13L/mol.s | 8.95 10^4L/mol | 3.20 | Active | Active | 1.2 10^4L/mol | 3.52 | Active | 1.02 10^4L/mol | 3.11 10^13L/mol.s | 5.3 10^4L/mol | O=c1c(-c2ccc(O)cc2)coc2cc(O)ccc12 [DAIDZEIN]
3.92 | 1.02 10^4L/mol | Active | Active | 0.66 10^13L/mol.s | Active | 1.06 10^4L/mol | 0.45 10^13L/mol.s | 0.72 10^4L/mol | 2.54 | Active | Active | 0.22 10^4L/mol | 3.19 | Active | 0.27 10^4L/mol | 0.64 10^13L/mol.s | 0.16 10^4L/mol | COc1ccc(-c2coc3cc(O)ccc3c2=O)cc1 [FORMONONETIN]
4.22 | 1.5 10^4L/mol | Active | Active | 0.67 10^13L/mol.s | Active | 1.07 10^4L/mol | 1.18 10^13L/mol.s | 1.88 10^4L/mol | – | Active | Active | 0.87 10^4L/mol | 4.10 | Active | 0.44 10^4L/mol | 0.94 10^13L/mol.s | 1.24 10^4L/mol | O=c1c(-c2ccc(O)cc2)coc2cc(O)cc(O)c12 [GENISTEIN]
6.22 | – | – | – | – | – | – | – | – | – | – | – | – | – | – | – | – | – | CCCCCCCCCCC[C@@H](C[C@@H]1OC(=O)[C@H]1CCCCCC)OC(=O)[C@H](CC(C)C)NC=O [ORLISTAT]
